Source: article PMC4624502 (Experimental eye research, 2015)

Assays:
[1] = biological target: T1, zIRBP (zebrafish IRBP, gene II product, full-length two-module) (Danio rerio, UniProt F1Q9N9); assay: fluorescence titration, enhancement of retinol fluorescence; format: binding
T1 sequence (F1Q9N9 22-615): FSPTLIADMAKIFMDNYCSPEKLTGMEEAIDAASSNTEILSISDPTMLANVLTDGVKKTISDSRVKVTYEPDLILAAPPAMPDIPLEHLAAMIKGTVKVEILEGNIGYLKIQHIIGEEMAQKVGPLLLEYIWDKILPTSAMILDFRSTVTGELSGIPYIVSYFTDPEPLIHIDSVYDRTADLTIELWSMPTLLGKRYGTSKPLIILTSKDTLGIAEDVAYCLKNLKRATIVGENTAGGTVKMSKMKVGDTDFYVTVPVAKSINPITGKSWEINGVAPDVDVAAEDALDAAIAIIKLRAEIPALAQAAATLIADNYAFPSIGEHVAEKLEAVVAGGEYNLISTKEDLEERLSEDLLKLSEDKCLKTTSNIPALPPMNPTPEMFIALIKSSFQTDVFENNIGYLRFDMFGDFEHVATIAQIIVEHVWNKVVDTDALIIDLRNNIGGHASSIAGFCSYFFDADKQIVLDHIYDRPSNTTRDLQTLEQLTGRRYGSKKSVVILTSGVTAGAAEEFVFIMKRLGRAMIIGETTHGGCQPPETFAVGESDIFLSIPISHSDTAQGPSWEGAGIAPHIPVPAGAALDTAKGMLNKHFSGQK
In short: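 Full-length zIRBP was expressed in E. coli BL21(DE3), His-trap purified, TEV-cleaved, and anion-exchange polished (>98% pure). Retinol in ethanol was added in 0.5 µL aliquots at 1 min intervals to 1 µM protein or to buffer (final alcohol ≤2%). Fluorescence was read at ex 330/em 480 nm with oleic acid at 0.0–0.112 µM. Kd came from a nonlinear least-squares one-site Hill fit.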

[2] = biological target: T2, zebrafish IRBP module 1 (z1) (Danio rerio, UniProt F1Q9N9); assay: X-ray crystal structure, […] Å; format: binding; settings: oleic acid in hydrophobic pocket of domain A; pH 7.5, PEG 8000
T2 sequence (F1Q9N9 22-330): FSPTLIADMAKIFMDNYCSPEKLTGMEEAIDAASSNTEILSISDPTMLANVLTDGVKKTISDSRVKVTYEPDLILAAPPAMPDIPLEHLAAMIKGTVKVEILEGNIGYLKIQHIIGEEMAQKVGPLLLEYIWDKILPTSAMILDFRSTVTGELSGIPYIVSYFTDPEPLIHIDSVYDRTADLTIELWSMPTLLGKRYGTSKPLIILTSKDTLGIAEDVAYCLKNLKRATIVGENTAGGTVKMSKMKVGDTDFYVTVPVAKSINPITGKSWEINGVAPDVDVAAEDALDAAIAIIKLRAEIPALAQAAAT

| Kd [1] [nM] | SMILES | X-ray crystal structure, 1.90 Å [2] |
| --- | --- | --- |
| 910 ± 50 | CC1=C(/C=C/C(C)=C/C=C/C(C)=C/CO)C(C)(C)CCC1 [all-trans retinol] | – |
| – | CCCCCCCC/C=C\CCCCCCCC(=O)O [oleic acid] | electron density for an extended oleic acid molecule in domain A |
